Target: T1, Secreted aspartic protease 2 (Candida albicans, UniProt P0CS83)
Experiment: Inhibition of candida albicans SAP2
Method in brief: (§1)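 SAP2 protease (1 µg/mL solution) incubated with inhibitor in 0.05% (w/v) BSA, 50 mM sodium citrate pH 3.2, 30 min at 37 °C. Reaction stopped with 10% TCA, kept on ice 30 min, then centrifuged. Supernatant A280 read against a BSA-in-citrate blank. ΔOD per minute measured at inhibitor levels of 5, 1 and 0.1 µM and 5, 1 and 0.1 nM. Pepstatin A run as reference at the same concentrations.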

T1 sequence (P0CS83 whole entry): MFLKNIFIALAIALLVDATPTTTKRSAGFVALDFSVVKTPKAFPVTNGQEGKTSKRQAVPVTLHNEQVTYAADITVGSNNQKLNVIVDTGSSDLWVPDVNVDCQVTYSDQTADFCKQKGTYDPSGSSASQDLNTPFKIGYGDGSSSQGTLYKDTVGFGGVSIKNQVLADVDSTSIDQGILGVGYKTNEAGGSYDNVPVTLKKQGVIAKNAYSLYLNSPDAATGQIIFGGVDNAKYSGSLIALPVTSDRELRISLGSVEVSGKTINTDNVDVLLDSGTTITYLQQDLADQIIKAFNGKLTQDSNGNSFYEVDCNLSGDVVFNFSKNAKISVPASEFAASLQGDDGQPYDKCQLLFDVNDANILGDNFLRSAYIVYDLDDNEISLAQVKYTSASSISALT

Ki | Structure (SMILES)
12 nM | CCCCNC(=O)[C@H](C[C@H](O)[C@H](CC1CCCCC1)NC(=O)[C@H](CCCC)N1CCN(C(=O)N2CCN(C)CC2)[C@H](Cc2ccccc2)C1=O)C(C)C

Target: Secreted aspartic protease 2 (Candida albicans) (UniProt P0CS83)
Sequence (P0CS83 57-398 limits assumed): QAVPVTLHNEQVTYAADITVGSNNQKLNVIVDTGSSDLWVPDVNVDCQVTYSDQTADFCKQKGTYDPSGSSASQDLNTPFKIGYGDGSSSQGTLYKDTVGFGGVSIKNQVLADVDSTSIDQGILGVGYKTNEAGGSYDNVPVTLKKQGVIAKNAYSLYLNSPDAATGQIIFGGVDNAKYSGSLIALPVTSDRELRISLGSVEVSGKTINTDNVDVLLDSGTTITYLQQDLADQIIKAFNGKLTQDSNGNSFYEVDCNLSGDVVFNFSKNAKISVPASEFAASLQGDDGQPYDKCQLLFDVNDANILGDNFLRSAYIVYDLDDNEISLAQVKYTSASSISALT
Experiment: Ratio of pepstatin A IC50 to compound IC50 for candida albicans SAP2 by spectrophotometric analysis
Method in brief: as §1

Structure (SMILES) | Ratio IC50
O=C([C@@H]1O[C@H]2CN(Cc3ccccc3)C(=O)[C@@H]1O2)N1CCCCC1 | 3

Target: T1, Secreted aspartic protease 2
Experiment: Inhibition of candida albicans SAP2 using 0.05% BSA as substrate by spectrophotometric analysis
Method in brief: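 SAP2 incubated with inhibitor in 0.05% (w/v) BSA substrate, 50 mM sodium citrate pH 3.2, for 30 min at 37 °C. Stopped with 10% (w/v) TCA, held on ice 30 min, centrifuged 3000 g 10 min. Supernatant A280 read against 0.05% BSA in citrate blank. ΔOD per min taken at six inhibitor concentrations, including 5, 1 and 0.1 nM. Pepstatin A run at matching concentrations.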

Structure (SMILES) | IC50
CC(C)C[C@@H](CO)NC(=O)C1O[C@@H]2CN(Cc3ccccc3)C(=O)[C@H]1O2 (stereo partly drawn) | 1100 nM
COC(=O)[C@@H](CC(C)C)N1C[C@@H]2O[C@@H](C(=O)N3CCCCC3)[C@@H](O2)C1=O | 890 nM
COC(=O)[C@@H](CC(C)C)N1C[C@H]2O[C@H](C(=O)N3CCCCC3)[C@H](O2)C1=O | 740 nM
COC(=O)[C@H](CC(C)C)N1C[C@@H]2O[C@@H](C(=O)N3CCCCC3)[C@@H](O2)C1=O | 900 nM
CC(C)C[C@H](CO)NC(=O)C1O[C@H]2CN(Cc3ccccc3)C(=O)[C@@H]1O2 (stereo partly drawn) | > 10000 nM
O=C([C@@H]1O[C@H]2CN(Cc3ccccc3)C(=O)[C@@H]1O2)N1CCCCC1 | 30 nM
COC(=O)[C@H](CC(C)C)N1C[C@H]2O[C@H](C(=O)N3CCCCC3)[C@H](O2)C1=O | > 10000 nM
O=C([C@H]1O[C@@H]2CN(Cc3ccccc3)C(=O)[C@H]1O2)N1CCCCC1 | 980 nM
CC(C)C[C@H](CO)NC(=O)C1O[C@@H]2CN(Cc3ccccc3)C(=O)[C@H]1O2 (stereo partly drawn) | > 10000 nM
CC(C)C[C@@H](CO)NC(=O)C1O[C@H]2CN(Cc3ccccc3)C(=O)[C@@H]1O2 (stereo partly drawn) | 550 nM
CC(C)CC(=O)N[C@H](C(=O)N[C@H](C(=O)N[C@@H](CC(C)C)[C@@H](O)CC(=O)N[C@@H](C)C(=O)N[C@@H](CC(C)C)[C@@H](O)CC(=O)O)C(C)C)C(C)C [PEPSTATIN] | 90 nM
